Measurements published in article PMC3982714 (International Journal of Oncology, 2012).
Where two headings read alike, the source gives them in different places.

Tests used:
[1] = Pharmacokinetics, HPLC analysis of plasma; format: in vivo, Fisher 344 rats
PGE2 = PGE2 in culture media of LPS-stimulated macrophages by ELISA; format: cell-based, mouse; conditions: RAW 264.7 macrophages, 130 μM for 12 h, then LPS 100 ng/ml overnight
Procedure, shortened: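 RAW 264.7 mouse macrophages grown in DMEM. 1.5×10⁶ cells pre-incubated 12 h with test compound at 130 μM, then stimulated with LPS 100 ng/ml overnight. PGE2 in culture media measured by ELISA. Mean ± SEM, ANOVA.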

NF-κB subunit p65 [2] = assay: Immunofluorescent staining of phospho-p65 in colon sections of AOM rats; format: in vivo, rat; conditions: AOM study, 40 weeks
Procedure, shortened: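 Colons from rats killed at week 40 were formalin-fixed and paraffin-embedded; 4 μm sections cut. Antigen retrieval by microwaving 15 min in 0.01 mol/l citrate, pH 6.0. Blocked with 5% donkey serum 30 min. Rabbit anti-phospho-p65 (Ser276) with mouse anti-β-catenin, or control IgG, applied overnight at 4°C. Fluorescent donkey secondaries 1 h at room temperature. Viewed by fluorescence microscopy.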

β-catenin [3] = assay: Western blot of β-catenin in nuclear extracts of HCT116 cells; format: cell-based, human
Procedure, shortened: (§1)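 HCT116 cells grown in RPMI-1640. Cytoplasmic and nuclear fractions prepared by lysis, with NP-40 added at a later step; supernatant taken as cytoplasm. Nuclei washed, then resuspended in extraction buffer and pelleted. Standard western blot. Probes: rabbit anti-phospho-p65 (Ser276) for p65; mouse anti-β-catenin for β-catenin.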

β-catenin [4] = assay: Immunofluorescent staining of β-catenin in colon sections of AOM rats; format: in vivo, rat; conditions: AOM study, 40 weeks
NF-κB subunit p65 [5] = assay: Western blot of p65 in nuclear extracts of HCT116 cells; format: cell-based, human
Procedure, shortened: as §1

[6] = format: in vivo, Fisher 344 rats; conditions: 7 days
Procedure, shortened: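 Male Fisher 344 rats, 8–9 weeks old, 7 per group. […] Killed by CO2 1 h after the last dose. Stomach, small intestine and colon inspected for ulcers under magnification, then formalin-fixed for histology. Heart, liver, lung and kidney collected for toxicity analysis.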

[7] = system: AOM-induced colonic ACF and tumors; format: in vivo, Fisher 344 rats; conditions: for Weight: average ± SE
Procedure, shortened: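 Male Fisher 344 rats, 3–4 weeks old, about 90 g, acclimated 1 week. AOM 15 mg/kg or saline given s.c. once weekly for 2 weeks. […] Rats weighed weekly. Week-20 colons formalin-fixed 24 h, stained with 0.2% methylene blue 3–5 min; ACF counted microscopically. Week-40 tumors counted; long and short diameters measured. Mean ± SEM, ANOVA.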

[8] = cited from earlier work
[9] = 20 weeks, saline, diet IBU 500 ppm or p-IBU 900 ppm
[10] = 40 weeks, saline, diet IBU 500 ppm or p-IBU 900 ppm

CC(C(=O)O)c1ccc(C(O)C(C)C)cc1 (stereo not drawn) [1-OH-ibuprofen]
plasma level of metabolite ([1]; 20 weeks (first value)): 4000 nM | plasma level of metabolite ([1]; 40 weeks): undetectable

CC(Cc1ccc(C(C)C(=O)O)cc1)C(=O)O (stereo not drawn) [carboxy-ibuprofen]
plasma level of metabolite ([1]; 20 weeks (first value)): 3000 nM | plasma level of metabolite ([1]; 40 weeks): 3000 nM

CC(C)Cc1ccc(C(C)C(=O)O[C@@H]2O[C@H](C(=O)O)[C@@H](O)[C@H](O)[C@H]2O)cc1 (stereo partly drawn) [ibuprofen-glucuronide]
plasma level of metabolite ([1]; 20 weeks (first value)): 1000 nM | plasma level of metabolite ([1]; 40 weeks): 1000 nM

CC(C)Cc1ccc(C(C)C(=O)O)cc1 (stereo not drawn) [ibuprofen, Ibuprofen]
suppression of PGE2 production compared to LPS-treated control (PGE2): 84.1% | effect on phosphorylation of p65 (NF-κB activation) (NF-κB subunit p65 [2]): not ibuprofen inhibited | β-catenin levels in nuclear extracts compared to vehicle-treated control (β-catenin [3]): markedly decreased | effect on AOM-induced β-catenin cytoplasmic accumulation and nuclear translocation (β-catenin [4]): reduced | nuclear translocation of the NF-κB subunit p65 (NF-κB activation) (NF-κB subunit p65 [5]): inhibitory effect was not observed | rats with stomach ulceration ([6]; ibuprofen 670 mg/kg by gavage, 7 rats): 85.7% | ulceration in stomach or intestine ([6]; low dose by gavage): did not lead to ulceration | Weight ([7]; 20 weeks, AOM, diet IBU 500 ppm or p-IBU 900 ppm): 406±118.91 | ACFs (ACF multiplicity) [7, 9]: 0 | Tumors [7, 9]: 0 | Weight [7, 9]: 416±6.11 | Weight ([7]; 40 weeks, AOM, diet IBU 500 ppm or p-IBU 900 ppm): 432±8.84 | ACFs [7, 10]: 0 | Tumors (tumor multiplicity) [7, 10]: 0 | Weight [7, 10]: 431±15.43 | reduction of the multiplicity of ACF compared with vehicle ([7]; week 20, AOM rats, diet ibuprofen 500 ppm or p-ibuprofen 900 ppm): 37.9% | reduction of the multiplicity of colon tumors compared with vehicle ([7]; week 40, AOM rats, diet ibuprofen 500 ppm or p-ibuprofen 900 ppm): 56.6%

CC(C(=O)O)c1ccc(CC(C)(C)O)cc1 (stereo not drawn) [2-OH-ibuprofen]
plasma level of metabolite ([1]; group fed a diet of ibuprofen): 99000 nM | plasma level of metabolite ([1]; group fed a diet of p-ibuprofen): 102000 nM

CC(C)Cc1ccc(C(C)C(=O)OCCN(C)C)cc1.Cl (stereo not drawn) [ibuprofen-O(CH2)2N(CH3)2HCl]
GI toxic side effects compared to the parent molecule [8]: decreased

CC(C)Cc1ccc(C(C)C(=O)NCC(=O)O)cc1 (stereo not drawn) [ibuprofen-NHCH2COOH]
GI toxic side effects compared to the parent molecule [8]: decreased
